Screening results: PubChem BioAssay, Broad Institute
CAL PDZ FP-1 = inhibitors of human CAL PDZ peptide binding. 330,000 compounds, 0.02% hits. inhibition, % at 20 µM. purified CAL PDZ, TMR-peptide fluorescence polarization, 1 h;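 active means highest replicate inhibition of at least 40%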
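Assay system – tagged CAL PDZ protein CerCALP, purified · Timing – 1 h at RT · Compound – single point, 20 µM · Measured by – fluorescence polarization from S- and P-plane intensities, G-factor corrected · Evaluation – inhibition from polarization loss · Probe or stimulus – TMR reporter peptide T*-PRC34 · Buffer or medium – pH 7.4 phosphate-saline buffer, reducing agent, detergent, IgG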
ERAP1 HTS inh = blocks human ERAP1 aminopeptidase activity; Q9NZ08; recombinant ERAP1, Leu-AMC fluorescence, 60 min; inhibition, % at 10.7 µM; 340,000 compounds, 0.15% hits;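 active means mean replicate inhibition of at least 30%, or all replicates individually reaching that 30% level; inactive means mean below 30% and not every replicate reaching it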
SIRT5 inh = blocks human SIRT5 desuccinylation of peptide. Q9NXA8. Purified SirT5, succinyl-peptide AMC, trypsin-coupled fluorescence. inhibition, % at 15 µM. 330,000 compounds, 1.1% hits. AID 652115; in the data active means inhibition above about 15%
Target sequence (Q9NXA8 whole entry, looked up): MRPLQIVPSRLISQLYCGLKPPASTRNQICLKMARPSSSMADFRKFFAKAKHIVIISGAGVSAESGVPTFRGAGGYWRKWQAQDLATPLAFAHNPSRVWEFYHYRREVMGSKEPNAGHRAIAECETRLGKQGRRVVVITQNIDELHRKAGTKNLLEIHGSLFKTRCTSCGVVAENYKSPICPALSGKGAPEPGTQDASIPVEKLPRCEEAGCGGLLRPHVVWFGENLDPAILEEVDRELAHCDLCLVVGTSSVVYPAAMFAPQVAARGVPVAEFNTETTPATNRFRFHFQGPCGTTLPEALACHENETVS
DENV2 CPE rescue = DENV2-induced cell death inhibition. DENV2-infected cells, cytopathic effect rescue, plate reader. CPE inhibition, % at 9.99 µM. 350,000 compounds, 1.7% hits. AID 651640; in the data active means CPE inhibition above about 20%, passing the limit was not always enough; tested in BHK-21 cells
S100A4 MyoIIA = S100A4-myosin IIA interaction inhibition; S100A4/TAMRA-MyoIIA peptide fluorescence polarization; inhibition, % at 10.7 µM; 360,000 compounds, 0.14% hits;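 active means mean inhibition of at least 70% across replicates, with every replicate also reaching that level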
Target sequence (P26447 whole entry, looked up): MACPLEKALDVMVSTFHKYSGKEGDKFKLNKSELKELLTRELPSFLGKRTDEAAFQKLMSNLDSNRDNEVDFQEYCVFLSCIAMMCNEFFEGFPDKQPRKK
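incubation = readout 5 min after mixing, signal stable up to 60 min | system = S100A4 monomer protein | buffer or medium = HEPES pH 7.2 with CaCl2, KCl, NaCl, DTT, Triton | benchmarks = neutral control DMSO, positive control TFP | also added = fluorescent myosin IIA peptide, 5 nM | compound dosing = one concentration per compound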
CAL PDZ FP-2 = CAL PDZ (human) peptide binding inhibition; AID 602252; purified CAL PDZ, TMR-peptide fluorescence polarization, 1 h; 300,000 compounds, 0.92% hits; Q9HD26; inhibition, % at 24.9 µM;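 active means mean inhibition of at least 30% with at least half of replicates also reaching 30%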
Numbers stand for hits; i = inactive; nt = no result given; + = active, no number. Most compounds without a hit are left out; they make up all but 2.9% or so of the library.

SMILES | CAL PDZ FP-1 | ERAP1 HTS inh | SIRT5 inh | DENV2 CPE rescue | S100A4 MyoIIA | CAL PDZ FP-2
CCS(=O)(=O)Nc1ccc2c(c1)C(=O)N(C)C[C@@H](OC)[C@@H](C)CN(CCC(F)(F)F)[C@@H](C)CO2 | nt | i | i | i | i | nt
Cc1ccc(S(=O)(=O)N2C[C@@H]3[C@H]4CC[C@H](C4)[C@@H]3[C@@H](C)[C@@H]2c2ccn([Si](C(C)C)(C(C)C)C(C)C)c2)cc1 | i | i | i | 25 | i | i
COC(=O)c1cc2ccsc2n1Cc1cccc(F)c1 | i | i | nt | i | i | 79
COc1ccc2c3c([nH]c2c1)[C@@H](CO)N(Cc1ccc(F)cc1)CC31CCN(C(=O)NC(C)C)CC1 | nt | i | i | i | i | nt
C[C@@H](NC(=O)[C@@H]1N[C@@H]2c3ccc(-c4cccnc4)c(=O)n3C[C@@H]2[C@H]1CO)c1ccccc1 | nt | i | i | i | i | nt
COc1ccc(C(=O)Nc2ccnn2C2CCN(C(=O)c3cnsn3)CC2)cc1 | i | i | i | 39.7 | i | i
CC1=CC(=O)C2=C(C)CCC3C(C)C(=O)OC3C12 (stereo unspecified) | nt | i | i | 21.6 | i | nt
COc1cccc(S(=O)(=O)N[C@@H]2CC[C@@H](CC(=O)NCc3ccccc3)O[C@H]2CO)c1 | nt | i | i | i | i | nt
Cc1ccc(C)c(C(Nc2ccccc2)c2ccc3ccc(C)nc3c2O)c1 (stereo unspecified) | nt | i | i | 23 | i | nt
CC(C)c1ccc(NC(=O)c2n[nH]c(=O)c3ccccc23)cc1 | i | i | i | nt | i | 35
CCCOC(=O)CN1C(=O)c2ccccc2C1=O | i | nt | nt | nt | nt | i
C[C@@H]1CN([C@H](C)CO)C(=O)c2cc(NC(=O)CCCN(C)C)ccc2O[C@@H](C)CCCCO[C@H]1CN(C)S(=O)(=O)c1cccs1 | nt | i | i | 34.3 | i | nt
O=S(=O)(c1ccccc1)N1CCCCN2[C@@H](CO)[C@H](c3ccc(-c4ccccc4F)cc3)[C@@H]2C1 | nt | nt | i | i | nt | nt
COc1ccccc1NC(=O)C(=O)N/N=C(\C)CC(=O)Nc1ccccc1C(F)(F)F | i | i | i | i | i | 44.4
Cc1ccccc1NC(=S)N/N=C/c1ccc(O)cc1O | i | nt | 15.8 | i | i | i
CC(C)C#Cc1cnc2c(c1)C(=O)N([C@H](C)CO)C[C@@H](C)[C@H](CN(C)Cc1cncnc1)O2 | nt | i | i | i | i | nt
Cc1cccc(Oc2ccc(Cl)cc2N)c1 | i | i | 112 | i | i | i
C[C@H](CO)N1C[C@H](C)[C@@H](CN(C)S(=O)(=O)c2cn(C)cn2)Oc2ccc(NC(=O)Cc3ccccc3)cc2CC1=O | nt | nt | nt | i | nt | nt
C[C@@H]1CN([C@@H](C)CO)C(=O)c2cccc(NC(=O)NC3CCCCC3)c2O[C@@H]1CN(C)C(=O)Nc1ccccc1 | nt | i | i | i | i | nt
O=C(COc1ccc(-n2cnnn2)cc1)NC(=O)NCc1ccccc1 | i | nt | nt | nt | nt | 50.0
Cc1cccc(-c2ccccc2[C@H]2[C@@H](C#N)N(c3ncc(-c4ccccc4)s3)[C@@H]2CO)c1 | nt | i | i | i | i | nt
COCC(=O)N1[C@H](C#N)[C@@H](c2ccc(-c3cccc(F)c3)cc2)[C@@H]1CO | nt | i | i | i | i | nt
Nc1nc(CSc2ccccc2)nc(N2CCCCC2)n1 | i | i | i | i | i | i
C[C@H](CO)N1C[C@H](C)[C@H](CN(C)C)OCCCC[C@H](C)Oc2ccc(NC(=O)CCC(F)(F)F)cc2C1=O | nt | i | i | i | i | nt
Cc1noc(C)c1NC(=O)Nc1ccc2c(c1)CC(=O)N([C@H](C)CO)C[C@H](C)[C@@H](CN(C)Cc1ccccc1)O2 | nt | i | i | i | i | nt
SMILES | CAL PDZ FP-1 | ERAP1 HTS inh | SIRT5 inh | DENV2 CPE rescue | S100A4 MyoIIA | CAL PDZ FP-2
CCOc1ccc(Cl)cc1S(=O)(=O)N1CCC(C(=O)NCc2ccco2)CC1 | i | i | i | i | i | 98
C[C@@H]1CN([C@H](C)CO)S(=O)(=O)c2ccc(C3=CCCC3)cc2O[C@@H]1CN(C)C(=O)CC1CC1 | nt | i | i | i | i | nt
CCCNC(=O)N1[C@H](CO)[C@@H]2c3ccccc3N(C(=O)Nc3ccc(F)cc3)C[C@@H]21 | nt | i | i | i | i | nt
Cc1cccc(N(C)c2cc(C)nc3nc(C)nn23)c1 | i | i | i | 29 | i | i
Cc1nc2c(-c3ccc(Cl)cc3)c(C)[nH]n2c(=O)c1Cc1ccccc1 | i | i | 17.1 | i | i | i
Cn1c(=O)n(C)c2cc3[nH]cnc3cc21 | i | i | i | i | i | 42.0
O=C(Cc1ccccn1)NCC[C@@H]1CC[C@@H](NS(=O)(=O)c2ccc(Cl)cc2)[C@@H](CO)O1 | nt | i | i | 34 | i | nt
COc1ccc(CC(=O)NCC2CCCN(Cc3cccc(SC)c3)C2)cc1 (stereo unspecified) | nt | i | i | i | i | i
CSc1ncc(C(=O)Nc2ccc(C(C)=O)cc2)c(-c2ccccc2)n1 | i | i | 21 | i | i | i
C[C@H](CO)N1C[C@H](C)[C@@H](CN(C)Cc2ccc(Cl)c(Cl)c2)OCCCC[C@H](C)Oc2ccc(NC(=O)NC3CCCCC3)cc2C1=O | nt | i | i | i | i | nt
COc1ccccc1NC(=O)c1ccccc1S(=O)(=O)c1ccc([N+](=O)[O-])cc1 | i | i | i | i | i | 71.6
Cc1ccc2c(COC(=O)CNC(=O)c3ccccc3)cc(=O)oc2c1 | i | i | i | 118 | i | i
COc1ccc(S(=O)(=O)N(C)C[C@H]2Oc3ccc(NC(=O)C4CCCCC4)cc3CC(=O)N([C@H](C)CO)C[C@H]2C)cc1 | nt | i | i | 22 | i | nt
Cc1ccc(S(=O)(=O)N(C)C[C@@H]2Oc3ccc(NS(=O)(=O)c4ccc(Cl)cc4)cc3C(=O)N([C@H](C)CO)C[C@@H]2C)cc1 | nt | i | i | i | i | nt
C[C@H](CO)N1C[C@H](C)[C@H](CN(C)C(=O)NC2CCCCC2)Oc2ccc(NC(=O)Cn3cnnn3)cc2C1=O | nt | i | i | 99 | i | nt
C[C@@H]1CN([C@H](C)CO)S(=O)(=O)c2ccc(C3=CCCCC3)cc2O[C@@H]1CN(C)S(=O)(=O)c1ccc(F)cc1 | nt | i | i | 23 | i | nt
C[C@@H]1CN([C@@H](C)CO)S(=O)(=O)c2ccc(-c3cncnc3)cc2O[C@@H]1CN(C)C(=O)C1CCC1 | nt | i | i | i | i | nt
O=C(CC1CC1)N1CC2(C1)[C@@H](c1ccccc1)[C@H](CO)N2C(=O)c1cccnc1 | nt | i | i | i | i | nt
NC(=O)c1cc(C(=O)c2ccc(Cl)cc2Cl)c[nH]1 | i | i | i | 33 | i | i
COc1cc(C2NC(=O)NC(C)=C2C(=O)OC2CCCCC2)cc(Cl)c1O (stereo unspecified) | i | i | i | i | i | i
CCCC(=O)Nc1ccc2c(c1)C(=O)N(C)C[C@H](OC)[C@H](C)CN(Cc1ccc(-c3ccccn3)cc1)[C@@H](C)CO2 | nt | i | nt | 28 | i | nt
Cc1ccc(OCCn2cncn2)c([N+](=O)[O-])c1 | i | i | nt | i | i | nt
